This note sets out measurements from ChEMBL document CHEMBL2417361, “Investigation of acyclic uridine amide and 5'-amido nucleoside analogues as potential inhibitors of the Plasmodium falciparum dUTPase” (Bioorg Med Chem, 2013).

One series concerns L6. As to the kind of experiment: Cytotoxicity against rat L6 cells after 72 hrs by Alamar Blue assay. It counts as cell-based. The settings on record: L6, 72 h. The method in brief:
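Rat skeletal myoblast L6 line, with podophyllotoxin as control. EC50 is the mean of two independent assays.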
Background: Resazurin is reduced to fluorescent resorufin, in cell work by metabolically active cells.

The nature of series [1]: Selectivity index, ratio of EC50 for rat L6 cells to EC50 for Plasmodium falciparum K1. The settings on record: read-out: Ratio EC50. Type of series: toxicity, cell-based.
A further series relates to Plasmodium falciparum. As to the kind of experiment: Antiparasitic activity against chloroquine/pyrimethamine-resistant Plasmodium falciparum K1 infected in erythrocytes assessed as parasite growth inhibition after 48 hrs by [3H]-hypoxanthine incorporation assay. Type of series: functional, organism-based.
Series [2] concerns the target T1, Deoxyuridine 5'-triphosphate nucleotidohydrolase, mitochondrial (Homo sapiens, UniProt P33316).
T1 sequence (P33316 whole entry): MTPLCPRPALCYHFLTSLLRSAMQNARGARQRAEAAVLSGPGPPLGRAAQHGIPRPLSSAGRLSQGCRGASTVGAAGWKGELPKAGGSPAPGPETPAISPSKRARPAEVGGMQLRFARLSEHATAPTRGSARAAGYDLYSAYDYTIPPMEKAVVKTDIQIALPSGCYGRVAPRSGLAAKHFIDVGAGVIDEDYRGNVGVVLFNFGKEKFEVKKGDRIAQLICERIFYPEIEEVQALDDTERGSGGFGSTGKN
Briefly: Inhibition of recombinant human dUTPase expressed in Escherichia coli BL21 (DE3) using dUTP as substrate by spectrophotometric analysis. Put shortly:
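Human enzyme expressed in IPTG-induced E. coli BL21(DE3) and purified like the parasite enzyme (phosphocellulose, then gel filtration, ≥96% pure). Hydrolysis after rapid mixing was read as proton release using a cresol red/bicine indicator pair (pH 8, 573 nm), with absorbance change kept within 0.1 units. Vmax and KMapp were fitted to the integrated Michaelis–Menten equation.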

The nature of series [3]: Inhibition of recombinant Plasmodium falciparum dUTPase expressed in Escherichia coli BL21 (DE3) using dUTP as substrate by spectrophotometric analysis. The method in brief:
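Recombinant enzyme from IPTG-induced E. coli BL21(DE3), purified by phosphocellulose and gel filtration to ≥96% purity, stored in 10 mM bicine/5 mM MgCl2 pH 8. Stopped-flow mixing of 30 nM PfdUTPase with 50 µM dUTP, 5 mM MgCl2, 1 mg/mL BSA and 100 mM KCl. Proton release tracked with cresol red/bicine (pH 8) at 573 nm. Vmax and KMapp fitted by integrated Michaelis–Menten equation.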

Series [4] is described as follows: Selectivity index, ratio of Ki for human dUTPase to Ki for recombinant Plasmodium falciparum dUTPase.

Molecules are shown by their SMILES.

A word on the EC50: it is the midpoint of the concentration-response curve. For orientation: Ki means the dissociation constant of the complex between target and ligand, obtained from inhibition or displacement. As for `O=c1ccn([C@H]2C[C@H](O)[C@@H](CNC(c3ccccc3)c3ccccc3)O2)c(=O)[nH]1`, the concentration giving a half-maximal response (EC50) with L6 was over 229 µM; in the series with Plasmodium falciparum, 12 µM. For the same compound, the selectivity ratio in series [1] was over 20. Further, the inhibitory constant (Ki) is over 0.1 mM in series [2] and 0.2 µM in series [3].

`O=c1ccn(CCCCOC(c2ccccc2)c2ccccc2)c(=O)[nH]1`: the concentration giving a half-maximal response (EC50) in the series with L6 came out at 104 µM; with Plasmodium falciparum, 14 µM. In series [1], the selectivity ratio was determined as 7. For the same compound, the inhibition constant (Ki) was found to be 0.049 mM in series [2] and 0.5 µM in series [3].

With `O=C(NCCCO)C(c1ccccc1)c1ccccc1`, the Ratio Ki in series [4] worked out at 13. Moreover, the Ki in series [2] is 1 mM; in series [3], over 100 µM.

With `O=c1ccn(CCCCNC(c2ccccc2)(c2ccccc2)c2ccccc2)c(=O)[nH]1`, in series [1], the selectivity ratio stood at 9.

For the compound `O=C(NCCCn1ccc(=O)[nH]c1=O)C(c1ccccc1)(c1ccccc1)c1ccccc1`, in series [2], the Ki was 1 mM.

For `O=C(CCCn1ccc(=O)[nH]c1=O)NC(c1ccccc1)c1ccccc1`, in series [2], the Ki worked out at 1 mM.

Take `O=C(c1ccccc1)n1c(=O)ccn(CCCNC(=O)C(c2ccccc2)(c2ccccc2)c2ccccc2)c1=O`: the Ratio Ki in series [4] stood at 56. The Ki in series [2] was 1 mM; in series [3], over 100 µM.

On to `O=C(O)CCCn1ccc(=O)[nH]c1=O`, for which the Ratio Ki in series [4] was 400. Also, the Ki in series [2] is 1 mM; in series [3], over 100 µM.

Turning to `O=c1ccn([C@H]2C[C@H](O)[C@@H](CNC(c3ccccc3)(c3ccccc3)c3ccccc3)O2)c(=O)[nH]1`, the Ki in series [3] is 0.2 µM.

As to `O=c1ccn(CCCCCCNC(c2ccccc2)(c2ccccc2)c2ccccc2)c(=O)[nH]1`, in series [1], the selectivity ratio was 36.

Turning to `O=c1ccn(CCCOC(c2ccccc2)(c2ccccc2)c2ccccc2)c(=O)[nH]1`, in series [1], the selectivity ratio is 5.

Turning to `O=c1ccn(CCCCNC(c2ccccc2)c2ccccc2)c(=O)[nH]1`, the 50% effective concentration (EC50) in the series on L6 was determined as 99 µM; in the series on Plasmodium falciparum it was 2.6 µM. The selectivity ratio in series [1] worked out at 38. Besides, the results for the Ki in series [2] and in series [3] were 0.063 mM and 5.7 µM, respectively.

Consider `O=c1ccn(CCCCCCOC(c2ccccc2)(c2ccccc2)c2ccccc2)c(=O)[nH]1`, for which the selectivity ratio in series [1] was 19.

For the compound `O=C(CCCn1ccc(=O)[nH]c1=O)NC(c1ccccc1)(c1ccccc1)c1ccccc1`, the Ki in series [2] came to 1 mM.

Turning to `O=C(NCCCO)C(c1ccccc1)(c1ccccc1)c1ccccc1`, the Ratio Ki in series [4] was found to be 1.

Turning to `O=c1ccn(CCCNC(c2ccccc2)c2ccccc2)c(=O)[nH]1`, the EC50 amounted to 269 µM with L6 and 5.5 µM in the series with Plasmodium falciparum. In series [1], the selectivity ratio came out at 49. In addition, the Ki in series [2] came out at 0.01 mM; in series [3] it was 5.7 µM.
